# Key:
# Format in all cases: functional
# [1] = tested on: KB; assay: Compound was tested for its antitumor activity and the cytotoxicity against KB human carcinoma of the nasopharynx screen; settings: read-out: ED50 (the source's name)
# Procedure, shortened: (§1)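 Run per the NIH cytotoxicity protocol. Viable cells were counted by trypan blue exclusion and expressed as a percentage of the 0.05% Tween 80–water control. ED₅₀ was estimated from a semilog plot against drug concentration.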
# [2] = tested on: L1210; assay: Compound was tested for its antitumor activity and the cytotoxicity against L1210 lymphoid leukemia screen; settings: Mus musculus, read-out: ED50 (the source's name); procedure, shortened: as §1
# [3] = tested on: P388; assay: Compound was tested for its antitumor activity and the cytotoxicity against P-388 lymphocytic leukemia screen; settings: Mus musculus, read-out: ED50 (the source's name); procedure, shortened: as §1
SMILES,EC50 [1] [µg/mL],EC50 [2] [µg/mL],EC50 [3] [µg/mL]
C=C1CC(C)(Cn2c(N)nc3ncnc-3c2O)OC1=O (stereo unspecified),> 10,1.3,> 20
C=C1CC(C)(Cn2cnc3c(O)ncnc32)OC1=O (stereo unspecified),> 10,2,> 20
COc1cc([C@@H]2c3cc4c(cc3[C@@H](O[C@@H]3O[C@@H]5CO[C@@H](C)O[C@H]5[C@H](O)[C@H]3O)[C@H]3COC(=O)[C@H]23)OCO4)cc(OC)c1O [ETOPOSIDE],–,1.58,1.71
C=C1CC(C)(Cn2cnc3c(N)ncnc32)OC1=O (stereo unspecified),5,0.3,> 20

# Reference: ChEMBL document CHEMBL1123705, “Antitumor agents. 86. Synthesis and cytotoxicity of alpha-methylene-gamma-lactone-bearing purines” (1987)
